{"source": "ChEMBL document CHEMBL4842318", "about": "“A γ-lactam siderophore antibiotic effective against multidrug-resistant Pseudomonas aeruginosa, Klebsiella pneumoniae, and Acinetobacter spp” (Eur J Med Chem, 2021)", "key": {"[1]": {"system": "Acinetobacter baumannii", "assay": "Antibacterial activity against carbapenem resistant Acinetobacter baumannii isolate PR-482 assessed as inhibition of bacterial growth in presence of 20 ug/ml sulbactam by microdilution method", "assay_type": "functional", "conditions": "dose 20 µg/ml", "how_it_was_run": "(§1)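 Broth microdilution MIC in iron-depleted (Chelex resin-treated) cation-adjusted Mueller-Hinton broth, following the protocol used for siderophore-containing antibiotics. Inoculum was lowered to 6 × 10^4 cfu/mL.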"}, "[2]": {"system": "Acinetobacter baumannii", "assay": "Antibacterial activity against carbapenem susceptible Acinetobacter baumannii isolate PR-478 assessed as inhibition of bacterial growth at 1:1 compound to sulbactam concentration by microdilution method", "assay_type": "functional", "how_it_was_run": "(§2)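 Broth microdilution MIC in Chelex-treated, iron-depleted cation-adjusted Mueller-Hinton broth, inoculum 6 × 10^4 cfu/mL. Compound and sulbactam combined 1:1 by mass in a 2-fold dilution series.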"}, "[3]": {"assay": "Substrate activity at VIM-2 (unknown origin) assessed as ratio of Kcat to Km by measuring hydrolysis by spectrophotometry", "assay_type": "ADME", "how_it_was_run": "(§3)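 Substrate hydrolysis (600 μM start) followed at 336 nm (Δε336 = −4362 M−1 cm−1, 0.2 cm cuvette) to completion; velocities over 10 s intervals along progress curve; Km, Vmax from double reciprocal plot, kcat = Vmax/[E].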"}, "[4]": {"system": "Pseudomonas aeruginosa", "assay": "Antibacterial activity against Pseudomonas aeruginosa AR-BANK#0229 infected in sc dosed thigh infection mouse model assessed as reduction in CFU treated four times at 6 hrs interval measured at 26 hrs after infection", "assay_type": "functional, organism-based", "how_it_was_run": "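Neutropenic mice (cyclophosphamide) inoculated intramuscularly with 1.02 × 10^6 CFU/mouse. Drug given SC at 50 and 100 mg/kg q6h at 2, 8, 14 and 20 h post-infection. Thighs harvested at 26 h and weighed. Thigh CFU/g compared with the 2 h baseline (Δ reported) and with vehicle, using one-way ANOVA with Dunnett's test.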"}, "[5]": {"assay": "Antibacterial activity against carbapenem susceptible Acinetobacter nosocomialis isolate PR-491 assessed as inhibition of bacterial growth at 1:1 compound to sulbactam concentration by microdilution method", "assay_type": "functional", "how_it_was_run": "as §2"}, "[6]": {"system": "Acinetobacter baumannii", "assay": "Antibacterial activity against carbapenem resistant Acinetobacter baumannii isolate PR-459 assessed as bacterial growth inhibition by microdilution method", "assay_type": "functional", "how_it_was_run": "(§4)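 Broth microdilution in Chelex-treated, iron-depleted cation-adjusted Mueller-Hinton broth, following the protocol used for siderophore-containing antibiotics; inoculum lowered to 6 × 10^4 cfu/mL; MIC read as growth inhibition, in μg/mL.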"}, "[7]": {"system": "Acinetobacter baumannii", "assay": "Antibacterial activity against carbapenem resistant Acinetobacter baumannii isolate PR-319 assessed as inhibition of bacterial growth at 1:1 compound to sulbactam concentration by microdilution method", "assay_type": "functional", "how_it_was_run": "(§5)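 Iron-depleted (Chelex-treated) cation-adjusted Mueller-Hinton broth microdilution; inoculum 6 × 10^4 cfu/mL. Test agent and sulbactam mixed 1:1 by mass and serially 2-fold diluted together. MIC in μg/mL.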"}, "[8]": {"system": "Pseudomonas aeruginosa", "assay": "Antibacterial activity against wild type Pseudomonas aeruginosa isolate PR-688 leucine at 533 residue assessed as inhibition of bacterial growth by microdilution method", "assay_type": "functional", "how_it_was_run": "as §1"}, "[9]": {"assay": "Solubility of compound in pH 7.5 phosphate buffer by nephelometry", "assay_type": "physicochemical"}, "[10]": {"assay": "Antibacterial activity against carbapenem susceptible Acinetobacter nosocomialis isolate PR-412 assessed as inhibition of bacterial growth at 1:1 compound to sulbactam concentration by microdilution method", "assay_type": "functional", "how_it_was_run": "as §1"}, "[11]": {"system": "Acinetobacter baumannii", "assay": "Antibacterial activity against carbapenem resistant Acinetobacter baumannii isolate PR-342 assessed as bacterial growth inhibition by microdilution method", "assay_type": "functional", "how_it_was_run": "as §4"}, "[12]": {"system": "Pseudomonas aeruginosa", "assay": "Antibacterial activity against wild type Pseudomonas aeruginosa isolate PR-699 assessed as inhibition of bacterial growth by microdilution method", "assay_type": "functional", "how_it_was_run": "as §1"}, "[13]": {"system": "Acinetobacter baumannii", "assay": "Antibacterial activity against carbapenem resistant Acinetobacter baumannii isolate PR-314 assessed as inhibition of bacterial growth at 1:1 compound to sulbactam concentration by microdilution method", "assay_type": "functional", "how_it_was_run": "as §5"}, "[14]": {"system": "Acinetobacter baumannii", "assay": "Antibacterial activity against carbapenem resistant Acinetobacter baumannii isolate PR-380 assessed as bacterial growth inhibition by microdilution method", "assay_type": "functional", "how_it_was_run": "as §4"}, "[15]": {"assay": "Antibacterial activity against carbapenem susceptible Acinetobacter nosocomialis isolate PR-362 assessed as bacterial growth inhibition by microdilution method", "assay_type": "functional", "how_it_was_run": "as §1"}, "[16]": {"system": "Acinetobacter baumannii", "assay": "Antibacterial activity against carbapenem resistant Acinetobacter baumannii isolate PR-380 assessed as inhibition of bacterial growth in presence of 20 ug/ml sulbactam by microdilution method", "assay_type": "functional", "conditions": "dose 20 µg/ml"}, "[17]": {"system": "Acinetobacter baumannii", "assay": "Antibacterial activity against carbapenem resistant Acinetobacter baumannii isolate PR-325 assessed as inhibition of bacterial growth in presence of 20 ug/ml sulbactam by microdilution method", "assay_type": "functional", "conditions": "dose 20 µg/ml"}, "[18]": {"system": "Acinetobacter baumannii", "assay": "Antibacterial activity against carbapenem resistant Acinetobacter baumannii isolate PR-342 assessed as inhibition of bacterial growth in presence of 20 ug/ml sulbactam by microdilution method", "assay_type": "functional", "conditions": "dose 20 µg/ml"}, "[19]": {"system": "Acinetobacter baumannii", "assay": "Antibacterial activity against carbapenem susceptible Acinetobacter baumannii isolate PR-478 assessed as inhibition of bacterial growth in presence of 20 ug/ml sulbactam by microdilution method", "assay_type": "functional", "conditions": "dose 20 µg/ml", "how_it_was_run": "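MIC by broth microdilution using iron-depleted (Chelex-treated) cation-adjusted Mueller-Hinton broth and 6 × 10^4 cfu/mL inoculum. Compound serially diluted with sulbactam held constant at 20 μg/mL.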"}, "[20]": {"system": "Acinetobacter baumannii", "assay": "Antibacterial activity against carbapenem resistant Acinetobacter baumannii isolate PR-384 assessed as inhibition of bacterial growth at 1:1 compound to sulbactam concentration by microdilution method", "assay_type": "functional", "how_it_was_run": "as §5"}, "[21]": {"target": "COX-1 (Homo sapiens, UniProt P23219)", "sequence (P23219 whole entry)": "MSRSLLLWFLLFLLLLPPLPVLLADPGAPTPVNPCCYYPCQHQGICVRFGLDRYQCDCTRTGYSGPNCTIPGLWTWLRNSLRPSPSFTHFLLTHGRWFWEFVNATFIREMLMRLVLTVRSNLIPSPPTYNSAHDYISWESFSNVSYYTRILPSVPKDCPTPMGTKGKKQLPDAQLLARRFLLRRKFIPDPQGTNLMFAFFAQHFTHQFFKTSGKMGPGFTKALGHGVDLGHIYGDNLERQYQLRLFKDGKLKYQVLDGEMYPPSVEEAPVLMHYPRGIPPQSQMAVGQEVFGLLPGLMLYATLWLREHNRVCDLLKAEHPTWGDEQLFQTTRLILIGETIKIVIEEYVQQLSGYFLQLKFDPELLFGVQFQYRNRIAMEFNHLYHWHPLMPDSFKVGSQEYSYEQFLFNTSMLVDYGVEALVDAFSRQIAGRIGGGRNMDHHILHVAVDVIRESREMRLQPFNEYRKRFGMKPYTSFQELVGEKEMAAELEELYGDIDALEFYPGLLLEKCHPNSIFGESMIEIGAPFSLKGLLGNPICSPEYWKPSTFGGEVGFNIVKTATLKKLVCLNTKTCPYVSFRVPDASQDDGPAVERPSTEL", "assay": "Inhibition of COX-1 (unknown origin) at 30 uM"}, "[22]": {"system": "Acinetobacter baumannii", "assay": "Antibacterial activity against carbapenem resistant Acinetobacter baumannii isolate PR-351 assessed as inhibition of bacterial growth in presence of 20 ug/ml sulbactam by microdilution method", "assay_type": "functional", "conditions": "dose 20 µg/ml"}, "[23]": {"system": "Acinetobacter baumannii", "assay": "Antibacterial activity against carbapenem resistant Acinetobacter baumannii isolate PR-399 assessed as inhibition of bacterial growth in presence of 20 ug/ml sulbactam by microdilution method", "assay_type": "functional", "conditions": "dose 20 µg/ml"}, "[24]": {"system": "Acinetobacter baumannii", "assay": "Antibacterial activity against carbapenem resistant Acinetobacter baumannii isolate PR-380 assessed as inhibition of bacterial growth at 1:1 compound to sulbactam concentration by microdilution method", "assay_type": "functional", "how_it_was_run": "as §5"}, "[25]": {"system": "Hepatocyte", "assay": "Cytotoxicity against human hepatocytes at 100 uM", "assay_type": "cell-based"}, "[26]": {"system": "Acinetobacter baumannii", "assay": "Antibacterial activity against carbapenem resistant Acinetobacter baumannii isolate PR-326 assessed as inhibition of bacterial growth in presence of 20 ug/ml sulbactam by microdilution method", "assay_type": "functional", "conditions": "dose 20 µg/ml"}, "[27]": {"assay": "Substrate activity at NDM1 (unknown origin) assessed as Kcat by measuring hydrolysis by spectrophotometry", "assay_type": "ADME", "how_it_was_run": "as §3"}, "[28]": {"system": "Pseudomonas aeruginosa", "assay": "Antibacterial activity against wild type Pseudomonas aeruginosa isolate PR-567 assessed as inhibition of bacterial growth by microdilution method", "assay_type": "functional", "how_it_was_run": "as §1"}, "[29]": {"system": "Pseudomonas aeruginosa", "assay": "Antibacterial activity against wild type Pseudomonas aeruginosa isolate PR-606 assessed as inhibition of bacterial growth by microdilution method", "assay_type": "functional", "how_it_was_run": "as §1"}, "[30]": {"system": "Acinetobacter baumannii", "assay": "Antibacterial activity against carbapenem resistant Acinetobacter baumannii isolate PR-401 assessed as bacterial growth inhibition by microdilution method", "assay_type": "functional", "how_it_was_run": "as §4"}, "[31]": {"system": "Acinetobacter baumannii", "assay": "Antibacterial activity against carbapenem resistant Acinetobacter baumannii isolate PR-384 assessed as inhibition of bacterial growth in presence of 20 ug/ml sulbactam by microdilution method", "assay_type": "functional", "conditions": "dose 20 µg/ml"}, "[32]": {"system": "Acinetobacter baumannii", "assay": "Antibacterial activity against carbapenem resistant Acinetobacter baumannii isolate PR-319 assessed as bacterial growth inhibition by microdilution method", "assay_type": "functional", "how_it_was_run": "as §4"}, "[33]": {"assay": "Metabolic stability in CD-1 mouse microsomes assessed as half life", "assay_type": "ADME, Microsome"}, "[34]": {"assay": "Plasma protein binding in mouse", "conditions": "read-out: PPB (converted)"}, "[35]": {"system": "Acinetobacter baumannii", "assay": "Antibacterial activity against carbapenem resistant Acinetobacter baumannii isolate PR-345 assessed as inhibition of bacterial growth in presence of 20 ug/ml sulbactam by microdilution method", "assay_type": "functional", "conditions": "dose 20 µg/ml"}}}
{"smiles": "CC(C)(O/N=C(\\C(=O)N[C@H]1CN2CC(C(=O)NCCN3C(=O)c4cc(O)c(O)cc4C3=O)=C(C(=O)O)N2C1=O)c1nc(N)sc1Cl)C(=O)O", "values": [{"measurement": "MIC", "setting": "[1]", "result": "≤ 0.25", "unit": "µg/mL"}, {"measurement": "MIC", "setting": "[2]", "result": 1, "unit": "µg/mL"}, {"measurement": "Kcat/Km", "setting": "[3]", "result": 12000, "unit": "M⁻¹ s⁻¹"}, {"measurement": "Activity", "setting": "[4]", "result": "Dose-Dependent Effect"}, {"measurement": "MIC", "setting": "[5]", "result": 0.5, "unit": "µg/mL"}, {"measurement": "MIC", "setting": "[6]", "result": 16, "unit": "µg/mL"}, {"measurement": "MIC", "setting": "[7]", "result": 4, "unit": "µg/mL"}, {"measurement": "MIC", "setting": "[8]", "result": "> 16", "unit": "µg/mL"}, {"measurement": "solubility kinetic", "setting": "[9]", "result": "> 100", "unit": "µM"}, {"measurement": "MIC", "setting": "[10]", "result": 1, "unit": "µg/mL"}, {"measurement": "MIC", "setting": "[11]", "result": 16, "unit": "µg/mL"}, {"measurement": "MIC", "setting": "[12]", "result": "> 16", "unit": "µg/mL"}, {"measurement": "MIC", "setting": "[13]", "result": 4, "unit": "µg/mL"}, {"measurement": "MIC", "setting": "[14]", "result": "> 16", "unit": "µg/mL"}, {"measurement": "MIC", "setting": "[15]", "result": "> 16", "unit": "µg/mL"}, {"measurement": "MIC", "setting": "[16]", "result": "≤ 0.25", "unit": "µg/mL"}, {"measurement": "MIC", "setting": "[17]", "result": "> 16", "unit": "µg/mL"}, {"measurement": "MIC", "setting": "[18]", "result": "> 16", "unit": "µg/mL"}, {"measurement": "MIC", "setting": "[19]", "result": "≤ 0.25", "unit": "µg/mL"}, {"measurement": "MIC", "setting": "[20]", "result": 16, "unit": "µg/mL"}, {"measurement": "inhibition at 30 µM", "setting": "[21]", "result": "> 50", "unit": "%"}, {"measurement": "MIC", "setting": "[22]", "result": "≤ 0.25", "unit": "µg/mL"}, {"measurement": "MIC", "setting": "[23]", "result": "≤ 0.25", "unit": "µg/mL"}, {"measurement": "MIC", "setting": "[24]", "result": 16, "unit": "µg/mL"}, {"measurement": "Activity", "setting": "[25]", "result": "Non-Toxic"}, {"measurement": "MIC", "setting": "[26]", "result": "≤ 0.25", "unit": "µg/mL"}, {"measurement": "Kcat", "setting": "[27]", "result": 35, "unit": "s⁻¹"}, {"measurement": "MIC", "setting": "[28]", "result": "≤ 0.25", "unit": "µg/mL"}, {"measurement": "MIC", "setting": "[29]", "result": "> 16", "unit": "µg/mL"}, {"measurement": "MIC", "setting": "[30]", "result": "> 16", "unit": "µg/mL"}, {"measurement": "MIC", "setting": "[31]", "result": "> 16", "unit": "µg/mL"}, {"measurement": "MIC", "setting": "[32]", "result": "> 16", "unit": "µg/mL"}, {"measurement": "t1/2", "setting": "[33]", "result": "> 1", "unit": "h"}, {"measurement": "fraction unbound", "setting": "[34]", "result": 0.06}, {"measurement": "MIC", "setting": "[35]", "result": "≤ 0.25", "unit": "µg/mL"}]}
